Source: ChEMBL document CHEMBL1132381, “Pyrrolidine-3-carboxylic acids as endothelin antagonists. 4. Side chain conformational restriction leads to ET(B) selectivity” (J Med Chem, 1999)

Assays:
[1] = biological target: Endothelin receptor, ET-A/ET-B (Homo sapiens) (UniProt P24530+P25101); test: Ratio of binding affinity towards hETA to hETB; assay type: protein assay
Procedure, shortened: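 Ratio of IC50 values from two CHO membrane binding assays. Both run 3 h at 25 °C over 11 concentrations, 10^-10 to 10^-5 M, in duplicate, with at least 2 determinations each.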

[2] = Compound was evaluated for area under curve when administered through oral route to rat; conditions: in vivo
[3] = Oral bioavailability in rat; conditions: in vivo
[4] = biological target: T1, Endothelin-1 receptor (Homo sapiens, UniProt P25101); test: Binding affinity towards human Endothelin A receptor (hET -A)
T1 sequence (P25101 whole entry): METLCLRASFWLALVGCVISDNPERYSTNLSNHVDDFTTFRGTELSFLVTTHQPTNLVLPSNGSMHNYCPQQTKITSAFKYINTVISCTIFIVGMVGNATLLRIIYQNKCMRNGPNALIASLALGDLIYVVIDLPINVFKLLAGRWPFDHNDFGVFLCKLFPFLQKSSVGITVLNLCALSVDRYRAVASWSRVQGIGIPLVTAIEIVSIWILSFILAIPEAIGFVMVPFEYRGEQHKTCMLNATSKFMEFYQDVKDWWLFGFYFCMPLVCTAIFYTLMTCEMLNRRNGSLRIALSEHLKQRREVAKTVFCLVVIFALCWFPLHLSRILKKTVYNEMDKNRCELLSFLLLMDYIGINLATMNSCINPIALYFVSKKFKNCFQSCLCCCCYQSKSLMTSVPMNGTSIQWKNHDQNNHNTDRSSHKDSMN

[5] = biological target: T2, Endothelin receptor type B (Homo sapiens, UniProt P24530); test: Binding affinity towards human Endothelin B receptor (hET -B)
T2 sequence (P24530 whole entry): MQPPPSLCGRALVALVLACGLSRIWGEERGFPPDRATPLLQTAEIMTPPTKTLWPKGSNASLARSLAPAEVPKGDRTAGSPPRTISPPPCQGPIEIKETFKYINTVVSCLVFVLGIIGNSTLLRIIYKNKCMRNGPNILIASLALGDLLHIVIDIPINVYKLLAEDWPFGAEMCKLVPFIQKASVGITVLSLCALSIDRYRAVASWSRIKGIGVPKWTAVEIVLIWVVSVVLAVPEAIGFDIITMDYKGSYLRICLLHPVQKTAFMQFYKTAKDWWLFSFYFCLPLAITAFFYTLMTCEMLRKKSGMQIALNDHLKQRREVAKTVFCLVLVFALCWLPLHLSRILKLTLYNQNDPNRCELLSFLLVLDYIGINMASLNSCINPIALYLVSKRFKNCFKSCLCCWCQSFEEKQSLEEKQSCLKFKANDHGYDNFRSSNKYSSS

[6] = test system: CHO; test: Antagonistic activity was measured by ET receptor mediated hydrolysis of inositol phosphates; assay type: functional, cell-based; conditions: Cricetulus griseus
Procedure, shortened: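 Inositol phosphate hydrolysis in human ETB-transfected CHO cells. Confluent cells labeled with 5 μCi/well [3H]myoinositol, then held 60 min at 37 °C in HEPES saline buffer with protease inhibitors and 10 mM LiCl. Compounds added, then 1 nM ET-1 challenge for 30 min at 37 °C. Total inositol phosphates measured; agonist activity assessed in the same run.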

[7] = Compound was evaluated for the biological half-life when administered through intravenous route; assay type: ADME, organism-based; conditions: in vivo
[8] = species on record: Rattus norvegicus; test: Clearance role of ET-B evaluated in terms of increase in mean arterial pressure (MAP) in rats; assay type: functional, Artery
[9] = Oral bioavailability in rat; conditions: in vivo; remark: listed apart in the source
[10] = species on record: Rattus norvegicus; test: Clearance role of ET-B evaluated in terms of increase in circulating levels of ET-1 in rats; assay type: functional
[11] = test system: Rattus norvegicus; test: Oral bioavailability in rat
[12] = Compound was evaluated for area under curve when administered through oral route in rat; conditions: in vivo

Compound	Ratio [1]	IC50 [4]	IC50 [5]	other results
CCc1cccc(CC)c1NC(=O)CN1C[C@H](c2ccc3c(c2)OCO3)[C@@H](C(=O)O)[C@@H]1c1ccc(OC)cc1 (stereo in doubt; 19) [listing 1 of 2 here]	32			
CCOc1ccc([C@H]2[C@H](C(=O)O)[C@@H](c3ccc4c(c3)OCO4)CN2CC(=O)Nc2c(CC)cccc2CC)cc1 (stereo in doubt; 37) [listing 1 of 2 here]		340 nM	1.2 nM	AUC [2]: 3400 ng·h/mL; bioavailability [3]: 37%; IC50 [6]: 7.9 nM; half-life [7]: 3.1 h
COc1ccc([C@H]2[C@H](C(=O)O)[C@@H](c3ccc4c(c3)OCO4)CN2CC(=O)Nc2c(C(C)C)cccc2C(C)C)cc1	35	920 nM	26 nM	
CCc1cccc(CC)c1NC(=O)CN1C[C@H](c2ccc3c(c2)OCO3)[C@@H](C(=O)O)[C@@H]1c1ccc(OCCOC)cc1 (stereo in doubt; 34) [listing 1 of 2 here]	4000			
CCCOc1ccc([C@H]2[C@H](C(=O)O)[C@@H](c3ccc4c(c3)OCO4)CN2CC(=O)Nc2c(CC)cccc2CC)cc1 (stereo in doubt; 38) [A-192621]		8200 nM	6.4 nM	MAP [8]: 150 mmHg; AUC [2]: 2500 ng·h/mL; bioavailability [9]: 35%; IC50 [6]: 0.65 nM; ET-1 level [10]: 19 pg/mL; half-life [7]: 5 h
CCCOc1ccc([C@H]2[C@H](C(=O)O)[C@@H](c3ccc4c(c3)OCO4)CN2CC(=O)Nc2c(CC)cccc2CC)cc1 (stereo in doubt; 32)	820			
CCc1cccc(CC)c1NC(=O)CN1C[C@H](c2ccc3c(c2)OCO3)[C@@H](C(=O)O)[C@@H]1c1ccc(OCCOC)cc1 (stereo in doubt; 39) [listing 1 of 2 here]		3700 nM	0.85 nM	AUC [2]: 650 ng·h/mL; half-life [7]: 2.6 h
CCc1cccc(CC)c1NC(=O)CN1C[C@H](c2ccc3c(c2)OCO3)[C@@H](C(=O)O)[C@@H]1c1ccc(OCCOC)cc1 (stereo in doubt; 34) [listing 2 of 2 here]		4200 nM	1.1 nM	
CCOc1ccc([C@H]2[C@H](C(=O)O)[C@@H](c3ccc4c(c3)OCO4)CN2CC(=O)Nc2c(CC)cccc2CC)cc1 (stereo in doubt; 31) [listing 1 of 2 here]		910 nM	3.6 nM	
CCc1cccc(CC)c1NC(=O)CN1C[C@H](c2ccc3c(c2)OCO3)[C@@H](C(=O)O)[C@@H]1c1ccc(OCCOC)cc1 (stereo in doubt; 39) [listing 2 of 2 here]	4400			bioavailability [11]: 9%
CCCOc1ccc([C@H]2[C@H](C(=O)O)[C@@H](c3ccc4c(c3)OCO4)CN2CC(=O)Nc2c(CC)cccc2CC)cc1 (stereo in doubt; 38)	1300			
CCOc1ccc([C@H]2[C@H](C(=O)O)[C@@H](c3ccc4c(c3)OCO4)CN2CC(=O)Nc2c(CC)cccc2CC)cc1 (stereo in doubt; 31) [listing 2 of 2 here]	250			
CCc1cc(C(=O)O)cc(CC)c1NC(=O)CN1C[C@H](c2ccc3c(c2)OCO3)[C@@H](C(=O)O)[C@@H]1c1ccc(OC)cc1	19	840 nM	44 nM	
CCc1cccc(CC)c1NC(=O)CN1C[C@H](c2ccc3c(c2)OCO3)[C@@H](C(=O)O)[C@@H]1c1ccc(CCOC)cc1	3000	11000 nM	3.8 nM	
CCc1cccc(CC)c1NC(=O)CN1C[C@H](c2ccc3c(c2)OCO3)[C@@H](C(=O)O)[C@@H]1c1ccc(OC(C)C)cc1	220	1500 nM	6.9 nM	
CCCOc1ccc([C@H]2[C@H](C(=O)O)[C@@H](c3ccc4c(c3)OCO4)CN2CC(=O)Nc2c(CC)cccc2CC)cc1 (stereo in doubt; 32) [A-192621]		9900 nM	12 nM	
CCc1cccc(CC)c1NC(=O)CN1C[C@H](c2ccc3c(c2)OCO3)[C@@H](C(=O)O)[C@@H]1c1ccc(OC)cc1 (stereo in doubt; 36) [listing 1 of 2 here]	330			
CCOc1ccc([C@H]2[C@H](C(=O)O)[C@@H](c3ccc4c(c3)OCO4)CN2CC(=O)Nc2c(CC)cccc2CC)cc1 (stereo in doubt; 37) [listing 2 of 2 here]	280			

The remaining compounds from weak to strong by IC50 [4], led by results:

Ratio [1]	IC50 [4]	IC50 [5]	Compound	other results
34	200 nM	5.8 nM	CCc1cccc(OC)c1NC(=O)CN1C[C@H](c2ccc3c(c2)OCO3)[C@@H](C(=O)O)[C@@H]1c1ccc(OC)cc1	
0.3	190 nM	600 nM	CCc1cccc(CC)c1N(C)C(=O)CN1C[C@H](c2ccc3c(c2)OCO3)[C@@H](C(=O)O)[C@@H]1c1ccc(OC)cc1	
0.06	160 nM	2700 nM	COc1ccc([C@H]2[C@H](C(=O)O)[C@@H](c3ccc4c(c3)OCO4)CN2CC(=O)Nc2cc(C)cc(C)c2)cc1	
5	100 nM	20 nM	COc1ccc([C@H]2[C@H](C(=O)O)[C@@H](c3ccc4c(c3)OCO4)CN2CC(=O)Nc2c(C)cccc2C(C)C)cc1	
	89 nM	0.27 nM	CCc1cccc(CC)c1NC(=O)CN1C[C@H](c2ccc3c(c2)OCO3)[C@@H](C(=O)O)[C@@H]1c1ccc(OC)cc1 (stereo in doubt; 36) [listing 2 of 2 here]	bioavailability [3]: 49%; AUC [12]: 3900 ng·h/mL; half-life [7]: 6.4 h
6	61 nM	10 nM	COc1ccc([C@H]2[C@H](C(=O)O)[C@@H](c3ccc4c(c3)OCO4)CN2CC(=O)Nc2c(Br)cccc2Br)cc1	
0.06	50 nM	830 nM	COc1ccc([C@H]2[C@H](C(=O)O)[C@@H](c3ccc4c(c3)OCO4)CN2CC(=O)Nc2ccc(C)c(C)c2)cc1	
	45 nM	1.4 nM	CCc1cccc(CC)c1NC(=O)CN1C[C@H](c2ccc3c(c2)OCO3)[C@@H](C(=O)O)[C@@H]1c1ccc(OC)cc1 (stereo in doubt; 19) [listing 2 of 2 here]	
2	33 nM	16 nM	COc1ccc([C@H]2[C@H](C(=O)O)[C@@H](c3ccc4c(c3)OCO4)CN2CC(=O)Nc2c(C)cccc2C)cc1	
0.4	33 nM	82 nM	COc1ccc([C@H]2[C@H](C(=O)O)[C@@H](c3ccc4c(c3)OCO4)CN2CC(=O)Nc2cc(C)ccc2C)cc1	
0.3	25 nM	74 nM	COc1ccc([C@H]2[C@H](C(=O)O)[C@@H](c3ccc4c(c3)OCO4)CN2CC(=O)Nc2ccc(C)cc2C)cc1	
24	22 nM	0.8 nM	CCc1cc(F)cc(CC)c1NC(=O)CN1C[C@H](c2ccc3c(c2)OCO3)[C@@H](C(=O)O)[C@@H]1c1ccc(OC)cc1	
0.3	16 nM	57 nM	COc1ccc([C@H]2[C@H](C(=O)O)[C@@H](c3ccc4c(c3)OCO4)CN2CC(=O)Nc2c(OC)cccc2OC)cc1	
0.2	16 nM	81 nM	COc1ccc([C@H]2[C@H](C(=O)O)[C@@H](c3ccc4c(c3)OCO4)CN2CC(=O)Nc2cccc(C)c2C)cc1	
4	15 nM	4 nM	CCc1cccc(C)c1NC(=O)CN1C[C@H](c2ccc3c(c2)OCO3)[C@@H](C(=O)O)[C@@H]1c1ccc(OC)cc1	
0.2	15 nM	82 nM	CCCc1cccc(CC)c1NC(=O)CN1C[C@H](c2ccc3c(c2)OCO3)[C@@H](C(=O)O)[C@@H]1c1ccc(OC)cc1	
0.03	12 nM	460 nM	CCCc1cccc(CCC)c1NC(=O)CN1C[C@H](c2ccc3c(c2)OCO3)[C@@H](C(=O)O)[C@@H]1c1ccc(OC)cc1	
7	10 nM	1.5 nM	CCc1cc(CC)c(NC(=O)CN2C[C@H](c3ccc4c(c3)OCO4)[C@@H](C(=O)O)[C@@H]2c2ccc(OC)cc2)c(CC)c1	
